Experimental findings from ChEMBL document CHEMBL1144020, “Development of prodrug 4-chloro-3-(5-methyl-3-{[4-(2-pyrrolidin-1-ylethoxy)phenyl]amino}-1,2,4-benzotriazin-7-yl)phenyl benzoate (TG100801): a topically administered therapeutic candidate in clinical trials for the treatment of age-related macular degeneration” (J Med Chem, 2008) are described below.

For series [1], the target named is Vascular endothelial growth factor receptor 2 (Homo sapiens, UniProt P35968). The series is described as follows: Inhibition of VEGFR2.
Vascular endothelial growth factor receptor 2, sequence (P35968 whole entry): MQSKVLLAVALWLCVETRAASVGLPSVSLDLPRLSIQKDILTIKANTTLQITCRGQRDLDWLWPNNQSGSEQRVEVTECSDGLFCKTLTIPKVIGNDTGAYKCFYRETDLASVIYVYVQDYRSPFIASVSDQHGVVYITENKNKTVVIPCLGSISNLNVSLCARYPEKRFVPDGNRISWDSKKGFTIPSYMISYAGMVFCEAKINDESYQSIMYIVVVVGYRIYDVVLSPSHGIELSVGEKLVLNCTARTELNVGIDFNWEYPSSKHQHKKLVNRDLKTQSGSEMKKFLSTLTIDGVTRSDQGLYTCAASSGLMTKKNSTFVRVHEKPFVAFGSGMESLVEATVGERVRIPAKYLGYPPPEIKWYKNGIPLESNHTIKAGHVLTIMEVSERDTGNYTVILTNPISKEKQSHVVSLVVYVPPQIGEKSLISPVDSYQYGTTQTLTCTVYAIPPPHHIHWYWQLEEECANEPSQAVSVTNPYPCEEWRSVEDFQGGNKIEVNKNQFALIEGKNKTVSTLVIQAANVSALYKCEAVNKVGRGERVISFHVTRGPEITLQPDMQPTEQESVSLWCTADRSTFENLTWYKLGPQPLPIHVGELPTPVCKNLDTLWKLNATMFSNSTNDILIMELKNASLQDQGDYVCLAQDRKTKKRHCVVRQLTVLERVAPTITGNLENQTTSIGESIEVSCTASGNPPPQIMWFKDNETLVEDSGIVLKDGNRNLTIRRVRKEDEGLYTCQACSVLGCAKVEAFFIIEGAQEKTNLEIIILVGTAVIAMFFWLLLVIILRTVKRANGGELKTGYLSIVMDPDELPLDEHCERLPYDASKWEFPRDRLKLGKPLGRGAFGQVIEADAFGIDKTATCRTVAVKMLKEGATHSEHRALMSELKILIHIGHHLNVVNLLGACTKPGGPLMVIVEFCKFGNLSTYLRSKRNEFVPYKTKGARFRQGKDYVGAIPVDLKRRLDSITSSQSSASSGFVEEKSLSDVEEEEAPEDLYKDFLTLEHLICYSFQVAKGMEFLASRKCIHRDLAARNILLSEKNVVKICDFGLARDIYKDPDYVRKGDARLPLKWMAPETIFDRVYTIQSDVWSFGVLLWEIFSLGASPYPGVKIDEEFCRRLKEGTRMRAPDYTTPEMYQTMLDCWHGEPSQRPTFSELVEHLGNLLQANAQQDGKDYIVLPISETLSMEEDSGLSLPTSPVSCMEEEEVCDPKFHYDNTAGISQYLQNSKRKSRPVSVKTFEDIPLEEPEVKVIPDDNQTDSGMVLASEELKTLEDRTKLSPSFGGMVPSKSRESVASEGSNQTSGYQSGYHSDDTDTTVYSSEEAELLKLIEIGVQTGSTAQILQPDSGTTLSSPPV
A short description of series [2]: Stability at 120 degC after 1 hr. In kind it is physicochemical. Particulars: read-out: Stability. A digest of the protocol: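 Prodrugs at 0.5% in 0.5% HPMC/5% dextrose, pH 6.7, in closed vials, autoclaved at 120 °C for 1 h. After cooling, percent remaining was assessed by reverse-phase HPLC with diode-array and ELSD detection.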
The nature of series [3]: Stability in Dutch-belted rabbit eye assessed as hydrolysis rate. In kind it is ADME, tissue-based, Oryctolagus cuniculus. A digest of the protocol: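 Two Dutch-Belted rabbit eyeballs were homogenized in 1× RIPA buffer. Prodrug (from 1 mg/mL DMSO stock) was added to a final 5 µg/mL and kept at 37 °C, sampled at 0, 0.25, 1, 2 and 6 h. Controls were prodrug in RIPA buffer for 120 min at 37 °C. Supernatants were analyzed by LC/MS/MS for prodrug and released parent phenol.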

In series [4] the target is Proto-oncogene tyrosine-protein kinase Src (Homo sapiens, UniProt P12931). The series is described as follows: Inhibition of Src.
Proto-oncogene tyrosine-protein kinase Src, sequence (P12931 2-536 limits assumed): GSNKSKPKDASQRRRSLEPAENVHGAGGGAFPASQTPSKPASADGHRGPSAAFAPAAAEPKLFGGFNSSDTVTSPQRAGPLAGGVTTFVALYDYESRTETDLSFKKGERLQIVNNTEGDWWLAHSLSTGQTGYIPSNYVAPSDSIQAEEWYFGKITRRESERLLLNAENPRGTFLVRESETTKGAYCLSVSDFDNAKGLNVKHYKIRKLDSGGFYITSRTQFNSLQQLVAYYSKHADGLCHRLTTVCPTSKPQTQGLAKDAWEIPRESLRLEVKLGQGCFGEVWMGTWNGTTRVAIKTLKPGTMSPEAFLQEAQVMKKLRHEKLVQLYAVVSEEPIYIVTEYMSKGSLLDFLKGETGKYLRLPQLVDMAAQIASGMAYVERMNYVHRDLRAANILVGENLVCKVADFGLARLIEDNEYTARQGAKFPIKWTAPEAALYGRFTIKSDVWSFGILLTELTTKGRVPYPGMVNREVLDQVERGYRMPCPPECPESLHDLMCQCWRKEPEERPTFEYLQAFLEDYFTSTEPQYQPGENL

pIC50: −log10 of the molar value.

For the molecule `Cc1cc(-c2cc(O)ccc2Cl)cc2nnc(Nc3ccc(S(=O)(=O)NCCN4CCCC4)cc3)nc12`, the pIC50 (usually the IC50 on a negative log10 scale, so that one unit is a factor of ten) in series [1] was 8.33.

In the case of `Cc1cccc(C)c1C(=O)Oc1ccc(Cl)c(-c2cc(C)c3nc(Nc4ccc(OCCN5CCCC5)cc4)nnc3c2)c1`, in series [2], the remaining at 1 h was more than 90%. In addition, the Stability in series [3] stood at 1.1 ng/mL/h.

In series [1], `Cc1cc(-c2ccccc2)cc2nnc(Nc3ccc(OCCN4CCCC4)cc3)nc12` had a pIC50 of 6.28.

On to `Cc1cc(-c2cc(OC(=O)c3ccc(CN4CCOCC4)cc3)ccc2Cl)cc2nnc(Nc3ccc(OCCN4CCCC4)cc3)nc12`, for which the remaining at 1 h in series [2] is more than 90%.

In the case of `Cc1cc(-c2ccccc2Cl)cc2nnc(Nc3ccc(OCCN4CCCC4)cc3)nc12`, the negative logarithm of the IC50 (pIC50) in series [1] was 5.72.

Take `Cc1cc(-c2cc(OC(=O)c3c(Cl)cccc3Cl)ccc2Cl)cc2nnc(Nc3ccc(OCCN4CCCC4)cc3)nc12`: the remaining at 1 h in series [2] was more than 90%. The Stability in series [3] worked out at 1.7 ng/mL/h.

`Cc1ccc(C(=O)Oc2ccc(Cl)c(-c3cc(C)c4nc(Nc5ccc(OCCN6CCCC6)cc5)nnc4c3)c2)cc1`: the remaining at 1 h in series [2] was more than 90%.

Consider `Cc1cc(-c2cc(O)ccc2Cl)cc2nnc(Nc3ccc(CCCN4CCCC4)cc3)nc12`, for which the negative-log IC50 (pIC50) was 8.82 in series [4] and 8.57 in series [1].

Take `Cc1cc(-c2cc(OC(=O)C(C)(C)C)ccc2Cl)cc2nnc(Nc3ccc(OCCN4CCCC4)cc3)nc12`: in series [2], the remaining at 1 h is more than 90%. For the same molecule, the Stability in series [3] turned out to be 172 ng/mL/h.
